According to ChEMBL document CHEMBL4765399, “Design, synthesis, and biological evaluation of 5-((8-methoxy-2-methylquinolin-4-yl)amino)-1H-indole-2-carbohydrazide derivatives as novel Nur77 modulators” (Eur J Med Chem, 2020):
The source made the active and inactive calls. No cut-off for these calls is given here.

Assays:
[1] = test system: HepG2; test: Induction of apoptosis in human HepG2 cells assessed as live cells at 1 uM incubated for 12 hrs by Annexin V-FITC/PI staining based flow cytometry (reference value: 94%); type: functional
[2] = test system: HepG2; test: Induction of autophagy in human HepG2 cells assessed as increase in Beclin 1 expression measured after 12 hrs by Western blot analysis; type: functional, cell-based; conditions: dose 0.5-2 µM
Summary of the method: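 HepG2, QGY-7703 and SMMC-7721 treated with graded concentrations for 12 h. Lysed in RIPA with inhibitors; 40-80 µg protein separated by SDS-PAGE, blotted to nitrocellulose, blocked 1 h in 5% milk, primary antibodies overnight (LC3, Beclin1, Bip, CHOP, TRB3), HRP secondaries, chemiluminescence.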

[3] = molecular target: T1, Nuclear receptor subfamily 4immunitygroup A member 1 (Homo sapiens, UniProt P22736); test: Binding affinity to Nur77 ligand binding domain (unknown origin) assessed as dissociation constant by fluorescence titration based analysis
T1 sequence (P22736 whole entry, the tested form may be a part): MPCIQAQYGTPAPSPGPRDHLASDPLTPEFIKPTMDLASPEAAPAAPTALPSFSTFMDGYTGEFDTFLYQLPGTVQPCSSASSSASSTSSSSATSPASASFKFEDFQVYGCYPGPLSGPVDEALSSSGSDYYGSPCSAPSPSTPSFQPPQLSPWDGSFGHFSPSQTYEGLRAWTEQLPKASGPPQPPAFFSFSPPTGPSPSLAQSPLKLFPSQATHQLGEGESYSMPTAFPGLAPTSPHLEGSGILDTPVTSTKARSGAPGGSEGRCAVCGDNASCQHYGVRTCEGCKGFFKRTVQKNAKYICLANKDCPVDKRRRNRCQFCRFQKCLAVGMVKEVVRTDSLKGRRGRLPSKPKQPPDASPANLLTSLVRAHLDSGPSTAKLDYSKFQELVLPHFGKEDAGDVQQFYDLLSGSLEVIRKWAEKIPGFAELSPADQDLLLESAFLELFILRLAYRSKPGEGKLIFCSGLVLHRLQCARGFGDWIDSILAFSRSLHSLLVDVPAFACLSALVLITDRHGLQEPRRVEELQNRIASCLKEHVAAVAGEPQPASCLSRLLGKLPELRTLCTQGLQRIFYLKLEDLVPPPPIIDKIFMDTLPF
Summary of the method: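 Intrinsic tryptophan fluorescence quench: 1 μM Nur77-LBD titrated with 0–4 μM ligand in about 0.2 μM steps (20 points). After 30 min at room temperature, read at 25 °C, excitation 280 nm, emission 340 nm. KD fitted to a two-state 1:1 complex model.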

[4] = test system: HepG2; test: Upregulation of Nur77 expression in human HepG2 cells pretreated with nuclear export inhibitor, LMB followed by incubation with compound for 12 hrs by western blot analysis; type: functional, cell-based
[5] = test system: HepG2; test: Induction of apoptosis in human HepG2 cells assessed as cleaved PARP expression at 2 uM pretreated with ER stress inhibitor, 4-PBA for 2 hrs followed by incubation with compound for 12 hrs by Western blot analysis; type: functional, cell-based
Summary of the method: (§1)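 HepG2 cells grown to confluence were pretreated 2 h with 2 mM 3-MA (autophagy inhibitor) or 2 mM 4-PBA (ER stress inhibitor), then exposed to compound for 12 h. Proteins (40–80 µg, RIPA lysate) were resolved by SDS-PAGE and blotted for PARP, cleaved caspase-3/-9, Bcl-2 and Bax, with chemiluminescent detection.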

[6] = test system: HepG2; test: Induction of apoptosis in human HepG2 cells assessed as cleaved caspase-9 expression at 2 uM pretreated with ER stress inhibitor, 4-PBA for 2 hrs followed by incubation with compound for 12 hrs by Western blot analysis; type: functional, cell-based; summary of the method: as §1
[7] = molecular target: T1, Nuclear receptor subfamily 4immunitygroup A member 1; test: Modulation of Nur77 in human HepG2 cells assessed as induction of Nur77 translocation into cytoplasm from nucleus by measuring increase in protein expression in cytoplasm at 2 uM by western blot analysis; type: subcellular; conditions: filed as modulator, time 1-8 hrs, TDE = time-dependent effect
Summary of the method: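 HepG2 given 2.0 µM for set times; cells swollen 10 min on ice in HEPES/NaCl/EDTA/CaCl2/MgCl2 buffer, 0.1% NP40 added, spun 15000 rpm 3 min at 4 °C giving cytoplasmic supernatant; pellet extracted in RIPA. Fractions blotted for Nur77, with PARP (nuclear) and tubulin (cytoplasmic) as loading controls.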

[8] = molecular target: T1, Nuclear receptor subfamily 4immunitygroup A member 1; test: Binding affinity to Nur77 ligand binding domain (unknown origin) assessed as dissociation constant by surface plasmon resonance analysis
Summary of the method: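 SPR with Nur77-LBD, analyte injected at a series of concentrations; KD (equilibrium dissociation constant) and association/dissociation kinetics derived from the sensorgrams.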

[9] = test system: HepG2; test: Induction of apoptosis in human HepG2 cells assessed as Bax/Bcl-2 ratio at 2 uM pretreated with autophagy inhibitor, 3-methyladenine for 2 hrs followed by incubation with compound for 12 hrs by Western blot analysis; type: functional, cell-based
[10] = test system: HepG2; test: Antitumor activity against human HepG2 cells xenografted in BALB/c mouse assessed as induction of autophagy by measuring increase in Beclin1 level in tumor tissue at 10 to 20 mg/kg/day, ip administered for 15 days by western blot analysis; type: functional, organism-based; conditions: dose 10-20 mg/kg/day, time 15.0 day
Summary of the method: (§2)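 HepG2 cells (5×10^6) injected subcutaneously into flanks of 4-week-old male Balb/c nude mice. At about 100 mm³, 15 mice were randomized to vehicle, 10 or 20 mg/kg i.p. once daily for 15 days. Tumors were then excised for immunostaining of paraffin sections (5 μm) or for western blot.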

[11] = test system: HepG2; test: Induction of apoptosis in human HepG2 cells transfected with shRNA assessed as necrotic cells at 2 uM incubated for 12 hrs by Annexin V-FITC/PI staining based flow cytometry (reference value: 0.15%); type: functional
[12] = test system: HepG2; test: Induction of endoplasmic reticulum stress in human HepG2 cells transfected with shNur77 assessed as increase in PDI protein expression at 2 uM incubated for 6 hrs by confocal microsocopic analysis; type: functional, cell-based
Summary of the method: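 HepG2, or HepG2 plus shNur77 HepG2, treated with 2.0 µM for 6 h, fixed in 4% paraformaldehyde 20 min, permeabilised 0.1% Triton X-100, blocked in 5% BSA, stained with PDI antibody and imaged by confocal fluorescence microscopy.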

[13] = test system: HepG2; test: Disruption of mitochondrial membrane potential in human HepG2 cells transfected with shNur77 assessed as green fluorescence intensity at 2 uM incubated for 12 hrs by JC-1 staining based flow cytometry (reference value: 44890 units); type: functional
[14] = test system: HepG2; test: Antitumor activity against human HepG2 cells xenografted in BALB/c mouse assessed as induction of autophagy by measuring increase in LC3-II level in tumor tissue at 10 to 20 mg/kg/day, ip administered for 15 days by western blot analysis; type: functional, organism-based; conditions: dose 10-20 mg/kg/day, time 15.0 day; summary of the method: as §2
[15] = test system: QGY-7703; test: Induction of apoptosis in human QGY-7703 cells assessed as increase in cleaved PARP level at 0.5 to 2 uM incubated for 12 hrs by Western blot analysis; type: functional, cell-based; conditions: dose 0.5-2 µM
Summary of the method: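 QGY-7703 (RPMI 1640, 10% FBS) and SMMC-7721 (DMEM) cells at 37 °C, 5% CO2, treated with graded concentrations for 12 h. RIPA lysates (40-80 µg protein) run on SDS-PAGE, transferred to nitrocellulose, immunoblotted for cleaved PARP; chemiluminescence read-out.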

[16] = test system: SMMC-7721; test: Antiproliferative activity against human SMMC-7721 cells assessed as reduction in cell viability incubated for 48 hrs by MTT assay; type: functional, cell-based; conditions: SMMC-7721, 48 h
Summary of the method: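 MTT assay after 48 h exposure at six concentrations, range chosen by cytotoxicity. Inhibition = (ODcontrol − ODtest)/ODcontrol × 100%; IC50 is the concentration halving OD versus untreated cells. Means ± SD of three independent determinations. HepG2 and SMMC-7721 grown in DMEM, QGY-7703 and LO2 in RPMI 1640, with 10% FBS at 37 °C.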

[17] = molecular target: T1, Nuclear receptor subfamily 4immunitygroup A member 1; test: Modulation of Nur77 in human HepG2 cells assessed as induction of mitochondrial translocation at 2 uM incubated for 6 hrs by Mito-tracker based confocal microscopy; conditions: Mitochondria, filed as modulator
Summary of the method: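 HepG2 cells given 2.0 µM for 6 h, then stained with anti-Nur77 antibody plus Mito-tracker. Cells fixed in 4% paraformaldehyde for 20 min, permeabilized with 0.1% Triton X-100, blocked with 5% BSA. Anti-Nur77 (1:500) for 1 h, then FITC- or Cy3-conjugated anti-rabbit IgG for 1 h. Imaged by confocal microscopy.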

[18] = test system: HepG2; test: Induction of apoptosis in human HepG2 cells assessed as increase in PARP cleavage at 2 uM measured after 12 hrs by Western blot analysis

Kd [3]: 1.34 µM
Activity [7]: Tde
Kd [8]: 3.58 µM
Activity ([8]; filed as modulator): Dose-dependent effect
IC50 [16]: 1.4 µM
Activity [17]: Active
SMILES: COc1cccc2c(Nc3ccc4[nH]c(C(=O)N/N=C/c5ccc(SC)cc5)cc4c3)cc(C)nc12
Activity [1]: 65%
Activity [2]: Dose-dependent effect
Activity [4]: Active
Activity [5]: inactive
Activity [6]: inactive
Activity [9]: inactive
Activity [10]: Active
Activity [11]: 0.16%
Activity [12]: inactive
Activity [13]: 52452 U
Activity [14]: Active
Activity [15]: Dose-dependent effect
Activity [18]: Active
